Source: PubChem
NPY-Y1 antag – antagonists of human neuropeptide Y receptor Y1; P25929; HEK293-CNG Y1 cells, membrane potential fluorescence; NPY at EC95, then isoproterenol; inhibition, % at 3.6 µM; hit rate 1% among 200,000;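 active means inhibition above the campaign mean inhibition of all tested compounds plus 3 SD, cut at about 20% in these data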;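 further: 0% = DMSO wells given NPY plus isoproterenol and 100% = isoproterenol alone without NPY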
Target sequence (P25929 whole entry, looked up): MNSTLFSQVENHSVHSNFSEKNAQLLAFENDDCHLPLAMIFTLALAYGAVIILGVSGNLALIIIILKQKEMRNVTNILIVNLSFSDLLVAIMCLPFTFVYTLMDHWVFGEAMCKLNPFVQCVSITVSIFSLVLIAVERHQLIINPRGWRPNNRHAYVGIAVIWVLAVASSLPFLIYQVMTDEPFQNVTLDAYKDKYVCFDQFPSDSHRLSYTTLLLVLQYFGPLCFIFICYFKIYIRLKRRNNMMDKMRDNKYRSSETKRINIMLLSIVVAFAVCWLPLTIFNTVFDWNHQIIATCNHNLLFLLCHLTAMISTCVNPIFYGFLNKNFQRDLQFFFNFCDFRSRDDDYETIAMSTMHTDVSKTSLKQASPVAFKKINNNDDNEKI
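Test system – HEK293 Y1/CNG channel cell line · Also added – NPY agonist 25 nM, then isoproterenol 1 µM plus Ro 20-1724 25 µM · Compound dosing – one concentration, 3.6 µM, in 0.4% DMSO · Schedule – compound incubation 1 h at room temperature, readout 45 min post-stimulation · Technique – fluorescence, membrane potential probe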
NPY-Y2 PAM-ag – human NPY-Y2 potentiation or agonism, primary screen | hit rate 0.45% among 220,000 | activation, % at 3.6 µM | cells expressing NPY-Y2, potentiator/agonist read-out | P49146 | AID 1359; in the data active means activation above about 27%;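 further: cells stimulated with NPY near EC25 plus isoproterenol at EC100; 0% = vehicle plus submaximal agonist and 100% = vehicle plus saturating agonist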
Insulin prom inh – TRM-6 insulin promoter activity inhibition; TRM-6 cells, insulin promoter-eGFP reporter, imaging; reporter expression induced with tamoxifen; inhibition, % at 2 µM; hit rate 0.9% among 130,000; AID 1273;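 active means inhibition above the mean plus 3 SD, with well images judged a real hit on visual review, cut at about 60% in these data, passing the limit was not always enough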
NPY-Y1 PAM-ag – potentiators or agonists of human neuropeptide Y receptor Y1. P25929. NPY-Y1 expressing cells, potentiator/agonist activation. activation, % at 3.6 µM. hit rate 0.37% among 220,000; in the data active means activation above about 33%, passing the limit was not always enough;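 further: cells stimulated with NPY at EC10 then isoproterenol at EC100; 0% = low agonist plus stimulus and 100% = saturating agonist plus stimulus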
RAM inhibit – yeast RAM network inhibition. S. cerevisiae dse1pr::URA3 reporter, 5-FOA growth OD615, 2 d; analog-sensitive cbk1-as2 kinase mutant strain. inhibition, % at 50 µM. hit rate 1.8% among 190,000. AID 868;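 active means inhibition above a set limit, 3 SD over mean compound inhibition, cut at about 8.4% in these data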;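 further: 0% = DMSO-only wells with no growth and 100% = 10 µM 1-NA-PP1 full growth; inhibition rescues growth on 5-FOA so higher OD means more RAM inhibition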
NPY-Y2 antag – antagonists of human neuropeptide Y receptor Y2; P49146; NPY-Y2 expressing cells, antagonist mode; inhibition, % at 2.7 µM; hit rate 0.99% among 140,000; AID 793; in the data active means inhibition above about 17%;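 further: 0% = vehicle with agonist challenge and 100% = reference antagonist with challenge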
Active calls of the source: *; i = inactive; / = no result given. A selection: hits, their analogues and other compounds. The true share with any hit is near 3.8%.

SMILES | NPY-Y1 antag | NPY-Y2 PAM-ag | Insulin prom inh | NPY-Y1 PAM-ag | RAM inhibit | NPY-Y2 antag
Clc1ccc(-n2c(SCc3nc4ccccc4[nH]3)nnc2-c2ccncc2)cc1 | 3 | -13 | 36 | -19 | 1 | 3
N[C@@H](CO)c1nnc([C@H](CCC(=O)O)NC(=O)C2CCNCC2)o1 | -6 | -1 | / | -7 | 1 | /
CCCn1nnc(NC(=O)c2ccc(Br)cc2)n1 | -1 | 8 | 79* | 9 | -1 | 2
O=C(O)c1cc(NC(=O)c2ccc(Cl)c([N+](=O)[O-])c2)cc(C(=O)O)c1 | -7 | 2 | / | 13 | 0 | /
CN(c1ccccc1)c1nc(-n2ccnc2)nc(-n2ccnc2)n1 | 5 | -7 | -33 | 2 | 0 | 0
Cc1ccc(NCc2cccnc2)c(Br)c1 | -1 | 7 | 67* | 12 | 0 | 2
Cc1ccc(/C(COc2ccccc2O)=N\O)cc1 | 0 | -4 | / | -16 | 0 | -2
CC(C)(C)NC(=O)C(c1ccco1)N(C(=O)Cn1nnc(-c2ccc(F)cc2)n1)c1cccc(F)c1 (centres undefined) | -5 | -5 | / | 4 | 9.2* | 3
O=C(NCC1CCCO1)c1ccc(NC(=O)C2CC=CCC2C(=O)O)cc1 (centres undefined) | 7 | -2 | 3 | -18 | 2 | 1
COc1ccc(CN(CC2CCC(C(=O)O)CC2)C(=S)Nc2cc(Cl)ccc2OC)cc1 (centres undefined) | -3 | 8 | / | -13 | 8 | /
Cc1cc(C(=O)CSc2nnc(-c3cccs3)n2Cc2ccccc2)c(C)n1C | 0 | -15 | -24 | -16 | 3 | 4
CCOC(=O)c1cc2sccc2n1CCCN1C(=O)c2ccccc2C1=O | 8 | -9 | / | -30 | 9.0* | 9
Cc1ccc2nc(-c3ccccc3O)c(Nc3ccc4c(c3)OCCO4)n2c1 | 12 | -7 | 67* | -27 | 1 | 5
COc1ccc(C2(C)NC(=O)N(CC(=O)Nc3ccc(-c4nc5ccc(C)cc5s4)cc3)C2=O)cc1 (centres undefined) | -12 | 56* | / | 39* | 6 | /
Cc1ccnc2nc(C(=O)OCC(=O)Nc3ccccc3C(C)(C)C)nn12 | -2 | 10 | 43 | -1 | 1 | /
COc1cccc(NC(=O)Cn2c(=O)n(-c3ccccc3)c(=O)c3sccc32)c1 | 1 | -1 | / | 8 | 2 | /
COc1ccccc1NC(CC(=O)c1ccccc1)C(=O)OCC(=O)c1ccc(C)c(C)c1 (centres undefined) | 2 | -5 | / | -34 | 7 | 14
O=C1CN(S(=O)(=O)c2ccccc2C(F)(F)F)CCN1 | 4 | 16 | / | -6 | 5 | /
CS(=O)(=O)c1nsc2nc(=O)c(/C=C3\C=Nc4ccccc43)c(N)n12 | 7 | -10 | 7 | -15 | 9.9* | /
O=C(Nc1ccc(F)cc1)N1CCOCC1 | -2 | 12 | 21 | -11 | 2 | 1
COc1cccc(-c2nc3n(n2)C(c2ccc4c(c2)OCO4)C(C(N)=O)=C(C)N3)c1 (centres undefined) | 3 | -7 | 21 | -2 | 10* | 1
CCOC(=O)N1CCN(C(=O)CSc2ccc3nnc(-c4cccnc4)n3n2)CC1 | -4 | -2 | / | -23 | 1 | /
O=C(CN(Cc1ccccc1)S(=O)(=O)c1cccc(C(F)(F)F)c1)NC1CCCCC1 | 1 | -5 | / | -22 | 8.8* | 2
CCCCc1cc2c(cc1NC(=O)CN1CCCCC1)OCCO2 | / | -7 | / | 7 | / | /
Brc1ccc(CSc2ccc3nnc(-c4ccccn4)n3n2)cc1 | 14 | -15 | -49 | -7 | 9.9* | /
SMILES | NPY-Y1 antag | NPY-Y2 PAM-ag | Insulin prom inh | NPY-Y1 PAM-ag | RAM inhibit | NPY-Y2 antag
CCOC(=O)C1CCN(S(=O)(=O)c2ccc(-c3nc4ccccc4s3)s2)CC1 | 4 | -6 | / | 3 | 8.4* | 3
COc1cccc(C2c3[nH]c4ccccc4c3CCN2CCCn2cccn2)c1 (centres undefined) | 10 | -7 | / | -4 | -1 | /
CCNC(=O)COC(=O)CCNC(=O)c1ccc(Cl)cc1 | / | 1 | / | 3 | / | /
CCCN1C(=O)COc2ccc(-c3n[nH]c(=O)c4ccccc34)cc21 | 5 | -21 | / | 4 | 4 | /
CN(C)C(=S)NC(=O)C12CC3(C)CC(C)(CC(C)(C3)C1)C2 | / | -1 | / | 36 | / | /
CC(O)c1c(OCc2ccccc2)ncnc1OCc1ccccc1 (centres undefined) | 33* | -14 | 6 | -27 | 1 | 3
Cc1ccc(C(C)C)c(OCCCN2C(=O)NC(C)(C)C2=O)c1 | -2 | -8 | 37 | -4 | 1 | 3
Nn1cc(-c2ccccc2)nc1SCC(=O)N1CCN(S(=O)(=O)c2ccc(Cl)cc2)CC1 | -5 | -20 | -48 | 3 | 9.8* | 2
CCCn1c(=N)n(CC(O)COc2cccc(C)c2)c2ccccc21 (centres undefined) | 26* | -33 | -29 | -25 | -1 | 42*
CCCOc1ccc(Cc2c(Cl)nc(SC)nc2N(C)C)cc1 | 22* | -14 | 32 | -54 | 1 | 26*
O=C(N/N=C/c1ccc(-c2ccc(Br)cc2)o1)c1ccc2c(c1)OCO2 | 21* | 0 | -123 | -8 | 5 | /
CCOC(=O)N1N=C(c2ccccc2)CC1(O)C(C)(F)F (centres undefined) | -2 | -12 | 74* | 14 | 0 | /
CCC(CC)NC(=O)CON=C1c2ccccc2-c2ccccc21 | -6 | 6 | -88 | -30 | 5 | 12
O=S(=O)(/N=C(/NNS(=O)(=O)c1ccccc1)c1ccccc1)c1ccccc1 | 0 | 15 | / | 0 | 0 | /
CNC(=O)C(=O)Nc1nc(C23CC4CC(CC(C4)C2)C3)cs1 | 6 | 0 | 7 | -4 | 2 | /
CC1=[N+](C)c2ccc3ccccc3c2C1(C)C | 27* | -32 | 38 | -71 | 3 | 22*
O=c1cc(CSc2nnc(-c3cccs3)n2Cc2ccccc2)nc2sc3ccccc3n12 | -2 | 21 | / | -25 | 8.6* | 8
CSc1cccc(NC(=S)N2CCCN(Cc3ccccc3F)C2)c1 | -2 | -2 | 12 | 1 | 0 | /
CCC(NC(=O)NCc1cccnc1)(C(F)(F)F)C(F)(F)F | -2 | 6 | 60 | -13 | 0 | 0
CSc1oc(-c2ccco2)nc1S(=O)(=O)c1ccc(Br)cc1 | 5 | -2 | / | -4 | 8.4* | 4
CCCCOC(=O)CSc1n[nH]c(=O)[nH]c1=O | -2 | -4 | 79* | 14 | 1 | -2
COc1ccc(C)cc1S(=O)(=O)N1CCN(c2cccc(C(F)(F)F)c2)CC1 | 4 | -8 | 31 | -3 | 11* | 1
COc1ccc2nc(/C=N/NC(=O)CCCCCNC(=O)OC(C)(C)C)ccc2c1 | / | 3 | / | -21 | / | /
O=C(COC(=O)C(O)C(O)C(=O)OCC(=O)c1ccc(C(F)(F)F)cc1)c1ccc(C(F)(F)F)cc1 (centres undefined) | / | 8 | / | 15 | / | /
